B1: tRNA (parent)
chain: GUUCCGUUGGCGUAAUGGUAACGCGUCUCCCUCCUAAGGAGAAGACUGCGGGUUCGAGUCCCGUACGGAACG

This sample holds only a part of the variants without activity.

This data set covers variants of B1. The experiment in a line: yeast fitness relative to wild type (ratio to wild type); higher = fitter; tRNA-Arg(CCU), competitive growth, 37 C, YPD. The method in brief:
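Variants of the tRNA-Arg(CCU) gene, chemically synthesised with a 3% per-site mutation rate at 69 sites, were placed at the native genomic locus in Saccharomyces cerevisiae. The pooled strains were competed in YPD at 37°C for 24 hours in six parallel replicates. Gene amplicons from the start population and from each end population were read by 100-nucleotide paired-end sequencing. Darwinian fitness relative to wild type came from changes in genotype frequencies; genotypes needed ≥ 100 starting reads, and estimates < 0.5 were set to 0.5.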
With A14C U32G G39C, the yeast fitness is at most 0.5. Consider U8C G58C, for which the yeast fitness was 0.919.

U3A C4G U59A A65C A70C: the yeast fitness was at most 0.5.

With C5U A14U C55G A65G, the yeast fitness came out at 0.566. The result for A14G A40G A43U G50C A69U reads at most 0.5; that for A14G C22G A70C, 0.637; that for G10A G12C A21U A42U, at most 0.5. For the variant C5U C11U A14G A15G G48C, the yeast fitness was at most 0.5. The result for U26G U59A reads 0.663; that for G9C A36G A70G, at most 0.5. In the case of G10A G25C C49G, the yeast fitness is 0.603. Consider C33G A57U C62U, for which the yeast fitness is at most 0.5. The result for C4A A20C C27U U32C C46U reads at most 0.5; that for C22G A57G, 0.676; that for C34U C55A C62U C66U, at most 0.5. As to U2A C66A, the yeast fitness came out at 0.704. As to G39C G44C G56C, the yeast fitness is at most 0.5. The result for G10C U19A C24U reads 0.531; that for G17U A40C, 0.823. As to C11U G44A A65C, the yeast fitness is 0.704. With A20C A36U A45C C49G the figure was at most 0.5; with G12C G18C C66U, 0.528. For C33G C46U C60U, the yeast fitness was at most 0.5. Regarding C60U A70C, the yeast fitness turned out to be 0.732. The result for U3A C11U U13C C31A reads at most 0.5; that for C24A A40G, 0.551.

C24A A40C: the yeast fitness turned out to be 0.658. Turning to A37U C46U, the yeast fitness came to 0.821. As to C11U A43U G63C, the yeast fitness came to 0.558.

For G18A A21C A37C C66A, the yeast fitness turned out to be 0.695. As to C31U U47G G67C, the yeast fitness is at most 0.5. On to C22U A37G G48C, for which the yeast fitness was 0.54.

C29G C30U C46U G48A: the yeast fitness is at most 0.5.

Turning to U19C A20U G56C A57U, the yeast fitness worked out at 0.562. Consider C4G G9A G10C C29A G50U U59G A69U, for which the yeast fitness is at most 0.5.

For the variant A45C C60U, the yeast fitness was 0.752. Consider A36G C60U C61U, for which the yeast fitness came out at 0.625. Consider A14U A20G A69C, for which the yeast fitness was at most 0.5.

As to G38A G48A C49G, the yeast fitness is 0.525. Regarding G58A C66G, the yeast fitness turned out to be 0.943.

Turning to C30U A37G A70C, the yeast fitness is 0.59.

Regarding G17A A42C, the yeast fitness was 0.645.

As for G9C C11A G23A A37U C60U, the yeast fitness was at most 0.5.

As to C24U A37G G63C C66U, the yeast fitness stood at 0.581. For U26C A40U C60U A69C, the yeast fitness amounted to 0.535. For the variant C33G A36U C49A, the yeast fitness was at most 0.5. The result for G10A C24U reads 0.977; that for G6A C22U C29G A42G, at most 0.5; that for C4G G10A G41C, at most 0.5. In the case of U19A C31A A37G C49U, the yeast fitness was at most 0.5. In the case of U8A G25A G48C C62A, the yeast fitness is at most 0.5. As for A20G C60U C66U, the yeast fitness is at most 0.5. In the case of A42U U53G A70U, the yeast fitness is at most 0.5. Take C33U C46G C49U: the yeast fitness is 0.632. With C27A G41A A45U U59G the figure was at most 0.5; with C5G U8C A15G G18C, at most 0.5; with U13A U32A C60G, at most 0.5. For A20C C24G G56A C62A, the yeast fitness was at most 0.5. As for C4U G9A G68A, the yeast fitness came to 0.968. Regarding G18A C29A C33U C60G, the yeast fitness is at most 0.5.

On to U16C G48A, for which the yeast fitness amounted to 0.996. With G44C C62A, the yeast fitness was determined as 0.738. A43G G44C C66U: the yeast fitness amounted to 0.57. Regarding A36G A57C A65U, the yeast fitness is at most 0.5.

On to U3A U7A C30U G50C U59C, for which the yeast fitness was at most 0.5. On to C22U U47A, for which the yeast fitness worked out at 0.77. Take U7C C49A G67A: the yeast fitness is at most 0.5.

In the case of C31G U32C A37U A69C, the yeast fitness is at most 0.5.

Regarding C22A U26A C29G G50C, the yeast fitness is at most 0.5.

Regarding A21C A36U C46U, the yeast fitness is at most 0.5. With C11G G58C the figure was 0.589; with A21G C60G, 0.667. For C24G G44C G58C G68U, the yeast fitness stood at 0.516. Take C29A C30U A36U A70C: the yeast fitness was at most 0.5. The result for U2G C27U A36G reads 0.552; that for A14U G18C A36G, at most 0.5; that for U13A U19A C34U A42C A43U, at most 0.5. With C11U C55G A70C, the yeast fitness is 0.541.

For U8C U16C C24U U47A C55U, the yeast fitness is at most 0.5. As for U2A G58A, the yeast fitness is 0.838. On to A36U U53G A69U, for which the yeast fitness was at most 0.5. Turning to G25A U64C, the yeast fitness stood at 0.902. The result for G17C C46U reads 0.686; that for C4U C5G U16C C24G A42C G58A, 0.571.

Turning to U2G C22U C62U, the yeast fitness was determined as 0.616.

Regarding U26A C55A A57U, the yeast fitness was at most 0.5. With C5A U54C A70U the figure was 0.532; with A65C G67A, 0.692; with U3G G17C C62U, at most 0.5. Take A21C A42G U54G: the yeast fitness turned out to be 0.555.

Consider C4G G9A A21C C22A C66U, for which the yeast fitness was determined as 0.559. For the variant C4A A21C C22U U35C G50C A70U, the yeast fitness was determined as 0.563. With C24G U53G U54A G58C the figure was 0.552.

Turning to A14U C27G G52A G63C, the yeast fitness was at most 0.5.

As for U16A C24U C30G U35A C49A G67C, the yeast fitness amounted to 0.751. For C5A C27A C34G U59C, the yeast fitness was determined as 0.539.

On to G6C G12A, for which the yeast fitness was found to be 0.85. As for A14C C27U U47C C60G, the yeast fitness is 0.641.

As for C5A C22G C27G A36U A40C G67A, the yeast fitness was at most 0.5.

For the variant G6C C33G A36C C49A G56A C60G A70U, the yeast fitness is at most 0.5. On to C30U C46U C60A, for which the yeast fitness is at most 0.5. For the variant U3G G18A G25A C29A, the yeast fitness is at most 0.5. Regarding C11U A15C C27A G68A, the yeast fitness is at most 0.5. For the variant G48A C62G A69U, the yeast fitness turned out to be 1.03. With G12A U64A the figure was 0.849; with U3C C4U A20C A21U C27G A42U G52A, at most 0.5; with C4A C33A A40U A70G, at most 0.5. With A21G C29U C34U C55A C60G, the yeast fitness was at most 0.5. Turning to C11A U16C G18C A45C A57C G68A, the yeast fitness is at most 0.5.

Take C5U C46A C66U: the yeast fitness worked out at 0.663. A15U A40G A65U: the yeast fitness came out at 0.516.

As to A21C A45C C49U U54C, the yeast fitness is at most 0.5. U7A A21U G41A: the yeast fitness was 0.619. For the variant C4A C5G A37G C46G, the yeast fitness is at most 0.5. The result for U28C U47C reads 0.915; that for C55G G63C G67C, 0.532; that for A14C U26A C29U C49U, at most 0.5. On to C4G A14C C22U U47C, for which the yeast fitness is at most 0.5. On to U19G C29U A40C A65G, for which the yeast fitness was at most 0.5. With A14C G58C G68C the figure was at most 0.5; with G51A A70U, 0.935; with G9A U26A A43U, 0.616. Regarding U16A G68U, the yeast fitness was 0.837. With C11U C31U the figure was 0.804; with U13C A70G, 1.03. With C4A A65C G67U the figure was at most 0.5. With G12C U19A C27G C49G C61U the figure was at most 0.5; with G6A A15C A20U G68A, at most 0.5. For the variant C34G A40U A43C C49G G50A C60U, the yeast fitness was at most 0.5. U19C C24G A37U G56A A65C: the yeast fitness is at most 0.5.

For G9C C24U U26G U54G, the yeast fitness was at most 0.5. With U3A U54G, the yeast fitness came out at 0.595. Take C11U C29A C31G: the yeast fitness is at most 0.5. For C22A U28G G58C U64C, the yeast fitness was at most 0.5. Consider G10A G18A C62U, for which the yeast fitness was at most 0.5. On to C27A C29U C49U, for which the yeast fitness is at most 0.5. For A36G C61A, the yeast fitness was 0.766.

As for G6A C34A A40U G52A A65U A70C, the yeast fitness was at most 0.5.

On to U7A G48A, for which the yeast fitness was 0.99. As for G63C G67C, the yeast fitness amounted to 0.605. The result for G6C C11U C34G U47G reads at most 0.5; that for C5U G63A, 0.828; that for U13G G18A G39C A69U, at most 0.5. Regarding C22G C34A G56C, the yeast fitness is at most 0.5. As to C4U C31A A36G G44C, the yeast fitness turned out to be 0.59. As for C27G C31A A70C, the yeast fitness stood at 0.539. With G9A C24U C30G C34A C49G the figure was at most 0.5; with G12A U26A A70U, 0.523; with C34U G67C, 0.723. In the case of C22A C24G, the yeast fitness was 0.507. A14G G39C G68A A70U: the yeast fitness is at most 0.5. Take G17A C49G U53C: the yeast fitness was at most 0.5. The result for G10C C27G U54C C61G reads at most 0.5; that for U19G A20U C30U G48A, 0.577.

For the variant G6A A14G C46G C62G, the yeast fitness is at most 0.5. Regarding U13A A21C G38A A40U G50C C60G A70G, the yeast fitness is at most 0.5.

U3A U13G C22U A40U C55G A70G: the yeast fitness is at most 0.5.

Consider G17A C31A C33U, for which the yeast fitness was at most 0.5. Consider C11U G18C G23C A57C, for which the yeast fitness was at most 0.5.

Take A45C U64C: the yeast fitness was 0.941.

In the case of A15U G39A A57G, the yeast fitness was at most 0.5. With G18A G23A G58C A70C the figure was at most 0.5; with U28C A37C A70C, at most 0.5.

Turning to G9C U19C C24U C27A, the yeast fitness is at most 0.5. The result for C31G C61A reads 0.65; that for G41C A65G, 0.905. With A20C A21G U64G, the yeast fitness stood at 0.558.

The record behind these values is the RNAGym collection of RNA variant scans (doi:10.1126/science.aae0568).
